According to ChEMBL document CHEMBL2086341, “COX inhibitors Indomethacin and Sulindac derivatives as antiproliferative agents: synthesis, biological evaluation, and mechanism investigation” (Eur J Med Chem, 2012):
pIC50: −log10 of the molar value. Active and inactive are the calls of the source. The calls are words filed in the database; no cut-off is given here.

Key:
[1] = test system: HT-29; test: Antiproliferative activity against human HT-29 cells after 72 hrs by MTT assay; type: functional, cell-based; settings: for pIC50: Homo sapiens, HT-29, 72 h, read-out: IC50; for IC50: ht-29
Procedure, shortened: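 HT29 colon cells grown in RPMI 1640 with 10% FBS, 2 mmol/l glutamine, 1 mmol/l pyruvate and penicillin-streptomycin at 37 °C, 5% CO2. Cells seeded at 4000/well and attached for 24 h. Treated 72 h with 1000 to 0.32 µM (5-fold dilutions), final DMSO <0.1%; DMSO vehicle controls. MTT 0.5 mg/ml for 2 h, solubilized in DMSO, A570 read. Run in quadruplicate.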

[2] = test system: SK-BR-3; test: Antiproliferative activity against human SKBR3 cells after 72 hrs by MTT assay; type: functional, cell-based; settings: SK-BR-3, 72 h
[3] = test system: NCI-H292; test: Antiproliferative activity against human NCI-H292 cells after 72 hrs by MTT assay; type: functional, cell-based; settings: NCI-H292, 72 h
[4] = test system: NCI-H522; test: Antiproliferative activity against human NCI-H522 cells after 72 hrs by MTT assay; type: functional, cell-based; settings: NCI-H522, 72 h
[5] = Antiproliferative activity against human MDA468 cells after 72 hrs by MTT assay; type: functional, cell-based; settings: MDA-MB-468, 72 h
[6] = test system: MCF7; test: Antiproliferative activity against human MCF7 cells after 72 hrs by MTT assay; type: functional, cell-based; settings: MCF7, 72 h
[7] = test system: IMR-90; test: Cytotoxicity against human IMR90 cells after 72 hrs by MTT assay; type: cell-based; settings: IMR-90, 72 h
[8] = species on record: Bos taurus; test: Inhibition of bovine tubulin polymerization at 25 uM using microtubule-associated protein rich tubulin measured for 20 mins by spectrophotometry
Procedure, shortened: (§1)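 Bovine brain MAP-rich tubulin at 2 mg/ml in 80 mM PIPES pH 6.9, 2 mM MgCl2, 0.5 mM EGTA, 5% glycerol. Mixed with compound in DMSO or DMSO control at 37 °C. Polymerization started with GTP (2 µl of 1 mM stock) and followed as absorbance at 340 nm over 20 min.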

[9] = Solubility of the compound in RPMI 1640 cell culture medium; type: physicochemical
[10] = species on record: Bos taurus; test: Inhibition of bovine tubulin polymerization using microtubule-associated protein rich tubulin measured for 20 mins by spectrophotometry; procedure, shortened: as §1
[11] = species on record: Bos taurus; test: Inhibition of bovine tubulin polymerization at 8 uM using microtubule-associated protein rich tubulin at 10 mins by spectrophotometry relative to control; procedure, shortened: as §1
[12] = species on record: Bos taurus; test: Inhibition of bovine tubulin polymerization at 10 uM using microtubule-associated protein rich tubulin at 10 mins by spectrophotometry relative to control; procedure, shortened: as §1
[13] = species on record: Bos taurus; test: Induction of bovine tubulin polymerization at 2 uM using microtubule-associated protein rich tubulin measured for 20 mins by spectrophotometry; procedure, shortened: as §1
[14] = species on record: Bos taurus; test: Induction of bovine tubulin polymerization at 5 uM using microtubule-associated protein rich tubulin measured for 20 mins by spectrophotometry; procedure, shortened: as §1

SMILES | pIC50 [1] | further results
COc1ccc2c(c1)c(CC(=O)NCCN(C)C)c(C)n2C(=O)c1ccc2ccccc2c1 | 4.54 | –
COc1ccc2c(c1)c(CC(=O)Nc1ccc(Cl)cc1)c(C)n2C(=O)c1ccc(Cl)cc1 | 4.17 | –
COc1ccc2c(c1)c(CC(=O)O)c(C)n2C(=O)c1ccc(Cl)cc1 [INDOMETHACIN] | 2.98 | –
COc1ccc2c(c1)c(CC(=O)NCCN1CCCC1)c(C)n2C(=O)c1ccc(Cl)cc1 | 4.42 | –
COc1ccc2c(c1)c(CC(=O)NCCN(C)C)c(C)n2C(=O)c1ccc(Cl)cc1 | 3.77 | –
CCCCCCNC(=O)CC1=C(C)/C(=C/c2ccc([S+](C)[O-])cc2)c2ccc(F)cc21 (stereo not drawn) | 4.28 | –
COc1ccc2c(c1)c(CC(=O)NCCN1CCCC1)c(C)n2C(=O)c1cc(OC)c(OC)c(OC)c1 | 4.47 | –
CC1=C(CC(=O)NCCN(C)C)c2cc(F)ccc2/C1=C\c1ccc([S+](C)[O-])cc1 (stereo not drawn) | 4.33 | –
CC1=C(CC(=O)NCCN(C)C)c2cc(F)ccc2/C1=C\c1ccc(Br)cc1 | 4.70 | –
COc1ccc2c(c1)c(CC(=O)NCCN1CCCCC1)c(C)n2C(=O)c1ccc(Cl)cc1 | 3.56 | –
COc1ccc2c(c1)c(CC(=O)Nc1ccccc1OC)c(C)n2C(=O)c1ccc(Cl)cc1 | 2.95 | –
CCCCCC(C)NC(=O)CC1=C(C)/C(=C/c2ccc([S+](C)[O-])cc2)c2ccc(F)cc21 (stereo not drawn) | 2.67 | –
CC1=C(CC(=O)NCCN2CCCC2)c2cc(F)ccc2/C1=C\c1ccc([S+](C)[O-])cc1 (stereo not drawn) | 4.28 | –
COc1ccc2c(c1)c(CC(=O)Nc1ccc(I)cc1)c(C)n2C(=O)c1ccc(Cl)cc1 | 4.28 | –
COc1cccc(NC(=O)Cc2c(C)n(C(=O)c3ccc(Cl)cc3)c3ccc(OC)cc23)c1 | 2.92 | –
COc1ccc2c(c1)c(CC(=O)NCCN1CCOCC1)c(C)n2C(=O)c1cc(OC)c(OC)c(OC)c1 | 3.21 | –
COc1ccc2c(c1)c(CC(=O)NCCN(C)C)c(C)n2C(=O)c1ccc(Br)cc1 | 4.87 | pIC50 [2]: 5.32; pIC50 [3]: 5.46; pIC50 [4]: 4.97; pIC50 [5]: 5.54; pIC50 [6]: 5.02; pIC50 [7]: 4.38; inhibition [8]: Active
COc1ccc2c(c1)c(CC(=O)NCCCCCNC(=O)Cc1c(C)n(C(=O)c3ccc(Cl)cc3)c3ccc(OC)cc13)c(C)n2C(=O)c1ccc(Cl)cc1 | 3.96 | –
COc1ccc2c(c1)c(CC(=O)NCc1ccc(CNC(=O)Cc3c(C)n(C(=O)c4ccc(Cl)cc4)c4ccc(OC)cc34)cc1)c(C)n2C(=O)c1ccc(Cl)cc1 | – | IC50 [1]: ND(Insoluble); solubility [9]: Insoluble
COc1ccc(/C=C2/C(C)=C(CC(=O)NCCN(C)C)c3cc(F)ccc32)cc1 | 4.70 | –

SMILES | pIC50 [1] | further results
CC1=C(CC(=O)Nc2ccc(C#N)cc2)c2cc(F)ccc2/C1=C\c1ccc([S+](C)[O-])cc1 (stereo not drawn) | 2.59 | –
COc1ccc(C(=O)n2c(C)c(CC(=O)NCCN(C)C)c3cc(OC)ccc32)cc1 | 4.75 | –
CC1=C(CC(=O)Nc2ccc(Cl)cc2)c2cc(F)ccc2/C1=C\c1ccc([S+](C)[O-])cc1 (stereo not drawn) | 2.77 | –
COc1cc(/C=C2/C(C)=C(CC(=O)NCCN(C)C)c3cc(F)ccc32)cc(OC)c1OC | 3.85 | –
COc1ccc2c(c1)c(CC(=O)NCCN(C)C)c(C)n2C(=O)c1cc(OC)c(OC)c(OC)c1 | 5.57 | pIC50 [2]: 5.33; pIC50 [3]: 6.29; pIC50 [4]: 5.52; pIC50 [5]: 5.54; pIC50 [6]: 6.05; pIC50 [7]: 4.76; inhibition [8]: Active; inhibition [10]: Dose-dependent effect; inhibition [11]: 20%; inhibition [12]: 56%; Activity [13]: Active; Activity [14]: Active
CC1=C(CC(=O)NCCC(C)C)c2cc(F)ccc2/C1=C\c1ccc([S+](C)[O-])cc1 (stereo not drawn) | 2.85 | –
COc1ccc2c(c1)c(CC(=O)NCCN1CCOCC1)c(C)n2C(=O)c1ccc(OC)c(OC)c1 | – | IC50 [1]: ND(Insoluble); solubility [9]: Insoluble
CCCCNC(=O)CC1=C(C)/C(=C/c2ccc([S+](C)[O-])cc2)c2ccc(F)cc21 (stereo not drawn) | 3.91 | –
CCCCCCNC(=O)Cc1c(C)n(C(=O)c2ccc(Cl)cc2)c2ccc(OC)cc12 | 2.87 | –
CC1=C(CC(=O)NCCCN(C)C)c2cc(F)ccc2/C1=C\c1ccc([S+](C)[O-])cc1 (stereo not drawn) | 3.33 | –
CC1=C(CC(=O)O)c2cc(F)ccc2/C1=C\c1ccc([S+](C)[O-])cc1 (stereo not drawn) [SULINDAC] | 2.76 | –
CSc1ccc(/C=C2/C(C)=C(CC(=O)NCCN(C)C)c3cc(F)ccc32)cc1 | 4.95 | –
COc1ccc2c(c1)c(CC(=O)NCCN(C)C)c(C)n2C(=O)c1ccc(OC)c(OC)c1 | 4.36 | –
COc1ccc(NC(=O)CC2=C(C)/C(=C/c3ccc([S+](C)[O-])cc3)c3ccc(F)cc32)cc1 (stereo not drawn) | 2.60 | –
COc1ccc2c(c1)c(CC(=O)NCCN(C)C)c(C)n2S(=O)(=O)c1ccccc1 | 5.11 | pIC50 [2]: 5.19; pIC50 [3]: 5.31; pIC50 [4]: 4.85; pIC50 [5]: 4.80; pIC50 [6]: 5.31; pIC50 [7]: 4.73; inhibition [8]: Active
CCCCCCCCNC(=O)CC1=C(C)/C(=C/c2ccc([S+](C)[O-])cc2)c2ccc(F)cc21 (stereo not drawn) | 3.51 | –
COc1ccc2c(c1)c(CC(=O)NCCN1CCOCC1)c(C)n2C(=O)c1ccc(Br)cc1 | – | IC50 [1]: ND(Insoluble); solubility [9]: Insoluble
CC1=C(CC(=O)NCCN(C)C)c2cc(F)ccc2/C1=C\c1ccc2ccccc2c1 | 3.57 | –
CC1=C(CC(=O)NCCN(C)C)c2cc(F)ccc2/C1=C\c1ccc(Cl)cc1 | 4.91 | –
